Measurements published in PubChem BioAssay AID602227 (Southern Research Specialized Biocontainment Screening …, 2012).
The source made the active and inactive calls.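 Rule for the calls: active = viability below 80% at one or more tested concentrations, flagged as toxic; inconclusive = replicate runs disagree on whether the viability criterion is met; inactive = viability at or above 80% at every dose.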

Legend:
[1] = Vero E6 cell cytotoxicity, dose response, cytotoxicity control for PfM17LAP inhibitor project, set 2 (AID 602227); conditions: Vero E6 viability, CellTiter-Glo luminescence, 72 h; at 50 µM (top of the series)
Summary of the method: (§1)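 Test system – Vero E6 cells · Input – 3000 cells per well · Buffer or medium – E-MEM plus 10% FBS · Doses – compound dose-response, 10 concentrations in 2-fold serial dilution · Incubation – 72 h compound exposure at 37 °C, 5% CO2 · Signal – CellTiter-Glo luminescence · Evaluation – % viability vs DMSO, fitted CC50 · Control set – DMSO vehicle-treated cells as reference for full viability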

[2] = tested on: Vero E6 viability, CellTiter-Glo luminescence, 72 h; assay: as above
Summary of the method: as §1

Row | Compound | viability [1] | CC50 [2] [µM]
1 | Cc1ccc(CC(=O)NO)cc1 | 102% (inactive) | –
2 | CC(C)(C(=O)NO)c1ccccc1 | 102% (inactive) | –
3 | COC(=O)Cc1ccc(OCC(C)C)cc1 | 101% (inactive) | –
4 | CCOc1ccc(CC(=O)NO)cc1 | 98.9% (inactive) | –
5 | CCCCc1ccc(CC(=O)NO)cc1 | – | 34.7
6 | CCCCOc1ccc(CCC(=O)NO)cc1 | – | 29.1
7 | CCCCCCCCCC(=O)NO | – | 25.2
8 | COC(=O)Cc1ccc(OCCN(C)C)cc1 | 94.5% (inactive) | –
9 | CCCOc1ccc(CC(=O)OC)cc1 | 94.9% (inactive) | –
10 | CCCCOc1ccc(CNc2c(N(C)O)c(=O)c2=O)cc1 | 90% (inactive) | –
11 | CCCCOc1ccc(CNc2c(N(O)Cc3ccccc3)c(=O)c2=O)cc1 | 92.8% (inactive) | –
12 | CCCCOc1ccc(CC(=O)O)cc1 | 88.7% (inactive) | –
13 | O=C(Cc1ccc(Oc2ccccc2)cc1)NO | – | 32.4
14 | COc1ccc(CC(=O)NO)cc1 | 95.7% (inactive) | –
15 | CCC(C)Oc1ccc(CC(=O)OC)cc1 (configuration not stated) | 102% (inactive) | –
16 | CN(O)C(=O)Cc1ccc(OCc2ccccc2)cc1 | – | 24.8
17 | CCCCOc1ccc(CC(=O)N(C)O)cc1 | – | 27.2
